Results as given in ChEMBL document CHEMBL4613263, “Optimization of Tetrahydroindazoles as Inhibitors of Human Dihydroorotate Dehydrogenase and Evaluation of Their Activity and In Vitro Metabolic Stability” (J Med Chem, 2020).
pIC50: −log10 of the molar value. In brackets after ≈: the same amount, converted by molar mass. Activity calls are given as the source filed them. The calls are words filed in the database; no cut-off is given here.

Experiments:
[1] = Metabolic stability in CD-1 mouse liver microsomes assessed as half life at 1 uM incubated for 60 mins by LC-MS/MS analysis; assay type: ADME, Microsome; conditions: for half-life at 1 µM: CD-1, mouse, liver microsomes
Summary of the method: (§1)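 Compound at 1 µM with 1.0 mg/mL human or mouse liver microsomes in 50 mM potassium phosphate pH 7.4, preincubated 5 min at 37 °C. Started with 1 mM NADPH (or blank buffer). Quenched with cold acetonitrile containing glipizide at 0, 5, 15, 30, 60 min. Parent loss tracked by LC-MS/MS in MRM mode; t½ = 0.693/k from slope of peak-area ratio versus time.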

[2] = Kinetic aqueous solubility of compound in Prima HT solution at pH 7.4 incubated for 4 hrs by UV-spectrophotometry; assay type: physicochemical; conditions: read-out: Kinetic_solubility
Summary of the method: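 20 mM DMSO stocks diluted 100× into Prima HT buffer at pH 7.4 and shaken 4 h at rt. Samples filtered through 0.22 µm, mixed 1:1 with isopropanol and scanned by UV from 190–400 nm against stock reference standards.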

[3] = Cytotoxicity against human HNDF cells assessed as reduction in cell viability incubated for 72 hrs by SRB assay; assay type: cell-based; conditions: for pIC50: Homo sapiens, 72 h, read-out: IC50
Summary of the method: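 Human normal dermal fibroblasts seeded at 15×10^2 per well and left 24 h, then exposed to compound for 72 h with 0.1% DMSO final. Cells fixed with TCA at 4 °C for 1 h, stained with SRB, solubilized in 10 mM Tris and read at 490 nm. Values normalized to DMSO control. Tabulated means come only from experiments where IC50 fell below 10 000 nM.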

[4] = Antiproliferative activity against human ARN8 cells assessed as reduction in cell viability incubated for 72 hrs by SRB assay; assay type: functional, cell-based; conditions: for pIC50: Homo sapiens, ARN8, 72 h, read-out: IC50
[5] = Metabolic stability in human liver microsomes assessed as half life at 1 uM incubated for 60 mins by LC-MS/MS analysis; assay type: ADME, Microsome; conditions: for half-life at 1 µM: liver microsomes; summary of the method: as §1
[6] = target: T1, Dihydroorotate dehydrogenase (quinone), mitochondrial (Homo sapiens, UniProt Q02127); experiment: Inhibition of DHODH in human ARN8 cells assessed as activation of p53-dependent transcription at 0.05 to 10 uM incubated for 16 hrs by CPRG assay; assay type: cell-based
Summary of the method: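 ARN8 cells carrying the RGCΔFos-LacZ p53 reporter seeded at 2×10^4 per well and left 24 h, then treated 16 h (0.1% DMSO final, ±100 µM uridine). Cells washed, lysed and frozen at −20 °C for at least 2 h. β-galactosidase measured with CPRG substrate at pH 7.5, read at 590 nm after 24 h. Result is fold change vs DMSO; mean ± SD of three technical replicates.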

[7] = target: T1, Dihydroorotate dehydrogenase (quinone), mitochondrial; experiment: Inhibition of recombinant human N-terminal His-tagged DHODH (31 to 395 residues) expressed in Escherichia coli expression system using dihydroorotic acid as substrate by DCIP assay
[8] = target: T1, Dihydroorotate dehydrogenase (quinone), mitochondrial; experiment: Inhibition of recombinant human DHODH using dihydroorotic acid as substrate measured for 68 mins by DCIP based colorimetric assay
[9] = species: Homo sapiens; experiment: Antiproliferative activity against human ARN8 cells assessed as reduction in cell viability incubated with compound at higher concentration for 72 hrs in presence of 100 uM […], uridine by SRB assay; assay type: functional, cell-based
[10] = Cytotoxicity against human HNDF cells assessed as reduction in cell viability incubated with compound at higher concentration for 72 hrs in presence of 100 uM […], uridine by SRB assay; assay type: cell-based
Summary of the method: (§2)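 Normal dermal fibroblasts seeded at 15×10^2 per well and left 24 h, then treated 72 h in medium with 0.1% DMSO final plus 100 µM uridine. Fixed with TCA, stained with 0.4% SRB, dye dissolved in Tris and read at 490 nm. Growth/viability given as % of DMSO control; mean ± SD of three technical replicates.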

[11] = Cytotoxicity against human HNDF cells assessed as reduction in cell viability incubated for 72 hrs in presence of 100 uM […], uridine by SRB assay; assay type: cell-based; summary of the method: as §2
[12] = species: Homo sapiens; experiment: Antiproliferative activity against human ARN8 cells assessed as reduction in cell viability at 0.005 to 10 uM incubated for 72 hrs in presence of 100 uM […], uridine by SRB assay; assay type: functional, cell-based
[13] = Drug metabolism in CD-1 mouse liver microsomes assessed as hydroxylation-mediated M1 metabolite with m/z as 397.1 formation by measuring retention time at 10 uM incubated for 60 mins by LC-MS/MS analysis; assay type: ADME, Microsome; conditions: 1 h
Summary of the method: (§3)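 10 µM compound in 100 mM phosphate pH 7.4 with pooled female CD-1 mouse liver microsomes and NADPH, at 37 °C for 0, 10, 20, 40 and 60 min. Stopped with equal-volume cold acetonitrile, then centrifuged, dried and reconstituted. Metabolites and parent resolved on C18 UHPLC with ion-trap MS. Each peak reported as % of total (metabolite + parent) area.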

[14] = Drug metabolism in CD-1 mouse liver microsomes assessed as disappearance of parent compound by measuring parent compound retention time at 10 uM incubated for 60 mins by LC-MS/MS analysis; assay type: ADME, Microsome; conditions: 1 h; summary of the method: as §3
[15] = Drug metabolism in CD-1 mouse liver microsomes assessed as hydroxylation-mediated M2 metabolite with m/z as 397.1 formation by measuring retention time at 10 uM incubated for 60 mins by LC-MS/MS analysis; assay type: ADME, Microsome; conditions: 1 h; summary of the method: as §3
[16] = target: DNA topoisomerase 2-alpha (Homo sapiens) (UniProt P11388); conditions: 20 uM
[17] = target: DNA topoisomerase 2-alpha (Homo sapiens) (UniProt P11388); conditions: 20 uM; remark: listed apart in the source
[18] = target: DNA topoisomerase 2-alpha (Homo sapiens) (UniProt P11388); conditions: 20 uM; remark: listed apart in the source
[19] = target: DNA topoisomerase 2-alpha (Homo sapiens) (UniProt P11388); conditions: 20 uM; remark: listed apart in the source
[20] = target: DNA topoisomerase 2-alpha (Homo sapiens) (UniProt P11388); conditions: 20 uM; remark: listed apart in the source
[21] = target: T1, Dihydroorotate dehydrogenase (quinone), mitochondrial; experiment: Inhibition of DHOH in human ARN8 cells assessed as gammaH2AX level at 20 uM incubated for 1 hr in presence of pan-caspase inhibitor, Z-VAD-FMK by Western blot analysis; assay type: cell-based
Summary of the method: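 ARN8 cells treated 24 h at 20 nM, with 20 µM Z-VAD-FMK or vehicle added 4.5 h before harvest. Etoposide arm was 20 µM for 1 h alongside Z-VAD-FMK. Lysates normalized for protein and analysed by western blot for p53, p-Ser15 p53, γ-H2AX, H2AX and cleaved PARP (85 kDa) against stain-free total-protein loading.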

[22] = target: DNA topoisomerase 2-alpha (Homo sapiens) (UniProt P11388); conditions: 20 uM; remark: listed apart in the source

T1 sequence (Q02127 whole entry): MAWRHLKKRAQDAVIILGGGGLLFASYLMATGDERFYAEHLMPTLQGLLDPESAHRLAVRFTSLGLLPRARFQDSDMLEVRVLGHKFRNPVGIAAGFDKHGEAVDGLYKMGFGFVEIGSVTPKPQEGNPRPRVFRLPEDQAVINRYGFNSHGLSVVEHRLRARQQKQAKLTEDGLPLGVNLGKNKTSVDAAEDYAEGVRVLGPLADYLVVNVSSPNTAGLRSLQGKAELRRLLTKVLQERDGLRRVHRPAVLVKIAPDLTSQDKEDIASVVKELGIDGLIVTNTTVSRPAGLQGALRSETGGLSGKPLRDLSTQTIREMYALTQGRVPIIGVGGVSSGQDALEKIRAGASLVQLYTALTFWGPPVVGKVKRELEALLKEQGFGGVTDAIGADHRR
DNA topoisomerase 2-alpha (Homo sapiens), sequence (P11388 whole entry): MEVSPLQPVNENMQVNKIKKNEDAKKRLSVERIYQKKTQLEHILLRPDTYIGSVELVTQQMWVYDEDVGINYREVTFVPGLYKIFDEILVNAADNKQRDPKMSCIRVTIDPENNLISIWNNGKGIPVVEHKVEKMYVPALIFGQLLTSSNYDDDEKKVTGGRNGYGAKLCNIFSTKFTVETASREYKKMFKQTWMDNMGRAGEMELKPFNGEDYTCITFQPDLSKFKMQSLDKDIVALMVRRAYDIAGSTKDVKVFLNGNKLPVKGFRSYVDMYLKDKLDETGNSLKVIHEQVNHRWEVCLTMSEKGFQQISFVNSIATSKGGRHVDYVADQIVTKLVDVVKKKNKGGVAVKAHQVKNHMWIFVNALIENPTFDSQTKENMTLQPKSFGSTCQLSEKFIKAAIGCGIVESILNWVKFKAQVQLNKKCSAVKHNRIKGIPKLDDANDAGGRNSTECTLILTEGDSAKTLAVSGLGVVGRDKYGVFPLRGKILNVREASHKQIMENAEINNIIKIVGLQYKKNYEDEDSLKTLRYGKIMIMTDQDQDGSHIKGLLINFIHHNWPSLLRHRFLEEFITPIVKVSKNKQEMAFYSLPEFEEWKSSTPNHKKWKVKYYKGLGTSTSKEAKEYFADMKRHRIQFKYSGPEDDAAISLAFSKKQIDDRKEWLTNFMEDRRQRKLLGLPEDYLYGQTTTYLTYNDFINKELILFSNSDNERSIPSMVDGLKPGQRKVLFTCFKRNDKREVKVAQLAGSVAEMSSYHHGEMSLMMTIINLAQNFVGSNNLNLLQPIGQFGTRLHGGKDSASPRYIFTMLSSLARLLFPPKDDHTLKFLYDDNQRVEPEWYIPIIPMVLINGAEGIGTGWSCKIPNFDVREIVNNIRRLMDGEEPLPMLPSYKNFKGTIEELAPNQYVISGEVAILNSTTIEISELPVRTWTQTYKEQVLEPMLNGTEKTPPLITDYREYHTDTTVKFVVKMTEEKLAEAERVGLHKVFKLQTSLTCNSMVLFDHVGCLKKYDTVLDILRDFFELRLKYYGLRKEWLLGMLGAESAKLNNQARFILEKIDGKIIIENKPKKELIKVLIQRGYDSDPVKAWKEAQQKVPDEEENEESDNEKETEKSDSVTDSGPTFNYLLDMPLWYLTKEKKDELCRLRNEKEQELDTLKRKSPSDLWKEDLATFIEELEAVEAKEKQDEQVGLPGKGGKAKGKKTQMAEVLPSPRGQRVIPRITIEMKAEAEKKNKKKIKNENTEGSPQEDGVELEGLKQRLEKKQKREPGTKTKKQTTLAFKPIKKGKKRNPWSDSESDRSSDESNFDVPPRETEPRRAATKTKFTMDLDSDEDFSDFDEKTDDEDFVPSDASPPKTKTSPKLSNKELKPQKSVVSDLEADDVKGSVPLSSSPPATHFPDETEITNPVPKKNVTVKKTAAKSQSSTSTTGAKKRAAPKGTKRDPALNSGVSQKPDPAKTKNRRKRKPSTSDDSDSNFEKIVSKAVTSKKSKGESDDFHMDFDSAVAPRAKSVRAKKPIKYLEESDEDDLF

Cc1c(-c2ccc(-c3ccccc3F)cc2)nc2ccc(F)cc2c1C(=O)O [BREQUINAR]
Stability ([1]; mouse, microsomes, 1 h, 1 µM): Stable | solubility kinetic at 4 h [2]: 110 µM (≈ 41.3 µg/mL) | pIC50 [3]: < 5.00 | pIC50 [4]: 6.40 | half-life at 1 µM [5]: > 60 min

O=C(N[C@H]1CCCc2c1cnn2-c1ccccc1F)c1onc2c1CCCC2
inhibition [6]: inactive | pIC50 [7]: 5.19 | IC50 [3]: Not Active | IC50 [4]: Not Active

O=C(N[C@@H]1CCCc2c1cnn2-c1ccccc1F)c1ncc2ccccn12
pIC50 [3]: 5.03 | pIC50 [4]: 7.42

COC(=O)c1ccc(C(=O)NC2CCCc3c2cnn3-c2ccccc2F)nc1 (racemic)
pIC50 [8]: < 5.00

Cc1ccccc1-n1ncc2c1CCCC2NC(=O)c1noc2c1CCCC2 (racemic)
inhibition [9]: Active | Activity [10]: Non-Toxic | pIC50 [3]: 5.07 | pIC50 [4]: 7.82 | Activity [11]: Toxic | Activity [12]: inactive

Cc1cccc(-n2ncc3c2CCCC3NC(=O)c2noc3c2CCCC3)c1C (racemic)
inhibition [9]: Active | Activity [10]: Non-Toxic | pIC50 [3]: 5.11 | pIC50 [4]: 7.64 | Activity [11]: Toxic | Activity [12]: inactive

Cc1ccccc1-n1ncc2c1CCC[C@H]2NC(=O)c1onc2c1CCCC2
pIC50 [3]: < 5.00 | pIC50 [4]: 7.14

O=C(N[C@@H]1CCCc2c1cnn2-c1ccccc1F)c1onc2c1CCCC2
half-life at 1 µM [1]: 8 min | inhibition [6]: Active | Retention_time [13]: 4.1 min | solubility kinetic at 4 h [2]: 15 µM (≈ 5.71 µg/mL) | Retention_time [14]: 5.3 min | pIC50 [3]: < 5.00 | Retention_time [15]: 4.3 min | pIC50 [4]: 6.80 | half-life at 1 µM [5]: 85 min

Cc1cccc(-n2ncc3c2CCCC3NC(=O)c2noc3c2CCCC3)c1 (racemic)
pIC50 [3]: 5.10 | pIC50 [4]: 6.77

COc1cc([C@@H]2c3cc4c(cc3[C@@H](O[C@@H]3O[C@@H]5CO[C@@H](C)O[C@H]5[C@H](O)[C@H]3O)[C@H]3COC(=O)[C@H]23)OCO4)cc(OC)c1O
inhibition [16]: Active | inhibition [17]: Active | inhibition [18]: Active | inhibition [19]: Active | inhibition [20]: Active | inhibition [21]: Active | inhibition [22]: Active

O=C(N[C@H]1CCCc2c1cnn2-c1ccccc1F)c1noc2c1CCCC2
IC50 [3]: Not Active | IC50 [4]: Not Active

O=C(N[C@@H]1CCCc2c1cnn2-c1ccccc1F)c1ccccn1
half-life at 1 µM [1]: 1 min | pIC50 [3]: < 5.00 | pIC50 [4]: 6.03 | half-life at 1 µM [5]: > 60 min

O=C(NC1CCCc2c1cnn2-c1ccccc1)c1noc2c1CCCC2 (racemic)
pIC50 [3]: 5.15 | pIC50 [4]: 6.37

O=C(N[C@@H]1CCCc2c1cnn2-c1ccccc1F)c1cc(C(F)(F)F)ccn1
half-life at 1 µM [1]: 54 min | solubility kinetic at 4 h [2]: < 5 µM | pIC50 [3]: < 5.00 | pIC50 [4]: 6.96 | Activity [11]: Toxic | Activity [12]: inactive | Stability ([5]; microsomes, 1 h, 1 µM): Stable

O=C(NC1CCCc2c1cnn2-c1ccccc1F)c1ccccn1 (racemic)
pIC50 [3]: < 5.00 | pIC50 [4]: 5.27

Cc1ccnc(C(=O)N[C@@H]2CCCc3c2cnn3-c2ccccc2C)c1
half-life at 1 µM [1]: 10 min | solubility kinetic at 4 h [2]: 110 µM (≈ 38.1 µg/mL) | pIC50 [3]: < 5.00 | pIC50 [4]: 7.21 | Activity [11]: Toxic | Activity [12]: inactive | half-life at 1 µM [5]: > 60 min

O=C(N[C@@H]1CCCc2c1cnn2-c1ccccc1F)c1noc2c1CCCC2
pIC50 [3]: 5.00 | pIC50 [4]: 7.10 | Activity [12]: inactive

O=C(NC1CCCc2c1cnn2-c1ccccc1F)c1ccccc1 (racemic)
IC50 [3]: Not Active | IC50 [4]: Not Active

Cc1ccccc1-n1ncc2c1CCC[C@H]2NC(=O)c1noc2c1CCCC2
half-life at 1 µM [1]: 6 min | solubility kinetic at 4 h [2]: 10 µM (≈ 3.76 µg/mL) | inhibition [9]: Active | Activity [10]: Non-Toxic | pIC50 [3]: < 5.00 | pIC50 [4]: 7.85 | half-life at 1 µM [5]: 23 min

O=C(N[C@@H]1CCCc2c1cnn2-c1ccccc1F)c1ncccn1
IC50 [3]: Not Active | IC50 [4]: Not Active

O=C(NC1CCCc2c1cnn2-c1ccccc1F)c1onc2c1CCCC2 (racemic)
pIC50 [3]: 5.05 | pIC50 [4]: 6.66

O=C(N[C@H]1CCCc2c1cnn2-c1ccccc1F)c1ccccn1
IC50 [3]: Not Active | IC50 [4]: Not Active

Cc1ccc(F)c(-n2ncc3c2CCC[C@H]3NC(=O)c2onc3c2CCCC3)c1
pIC50 [3]: 5.17 | pIC50 [4]: 6.70
